Measurements reported in ChEMBL document CHEMBL4725371, “A Novel Redox Modulator Induces a GPX4-Mediated Cell Death That Is Dependent on Iron and Reactive Oxygen Species” (J Med Chem, 2020).
Active and inactive are the calls of the source. The calls are words filed in the database; no cut-off is given here.

How the values were obtained:
[1] = Half life in mouse liver microsomes at 10 uM in presence of NADPH by LC-MS/MS analysis; assay type: ADME, Microsome; conditions: liver microsomes
In short: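 Compound (10 μM working solution in 0.1 M phosphate buffer with 3.3 mM MgCl₂) was incubated with mouse liver microsomes and NADPH. Verapamil served as reference. Samples were taken at 0, 5, 10, 15, 30, 45 and 60 min and centrifuged at 3500 g. Supernatant was run by LC-MS/MS. t1/2 came from the slope of ln(peak area ratio) against time.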

[2] = test system: MIA PaCa-2; assay: Induction of DNA damage in human MIA PaCa-2 cells assessed as increase in H2AX phosphorylation at 1 to 1.5 uM measured after 4 hrs by Western blot analysis; assay type: functional, cell-based; conditions: dose microM 1-1.5, time 4.0 hrs
In short: (§1)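 Cells were treated 4 h at the stated concentrations and lysed in RIPA with protease and phosphatase inhibitors. 25 μg protein was resolved on 10% SDS gels, transferred to PVDF and probed for STAT3, pSTAT3, pH2AX and GAPDH. Detection used fluorescent secondary antibodies, with normalisation to loading control.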

[3] = test system: MIA PaCa-2; assay: Induction of reactive oxygen species in human MIA PaCa-2 cells at 10 uM measured after 1 hr by CM-H2DCFDA dye based fluorescence assay; assay type: functional, cell-based
In short: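 1.8 × 10⁴ cells per well were attached overnight, then loaded with 10 μM CM-H2DCFDA in HBSS for 40 min at 37 °C and washed. Compounds were added in HBSS. Fluorescence was read at Ex 483 / Em 530 nm. TBHP was the positive control. NAC at 3 mM was used where stated.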

[4] = test system: MIA PaCa-2; assay: Cytotoxicity against human MIA PaCa-2 cells transfected with GPX4 siRNA measured after 72 hrs by MTT assay; assay type: functional, cell-based
[5] = test system: PANC-1; assay: Down regulation of LRPPRC expression in human PANC-1 cells at 3 times IC50 measured after 1 to 24 hrs by proteomics analysis; assay type: functional, cell-based; conditions: time hrs 1-24
[6] = Plasma concentration in CD-1 mouse at 10 mg/kg, ip measured after 7 hrs by LC-MS/MS analysis; assay type: ADME, organism-based
In short: (§2)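 CD-1 mice dosed IP at 10 mg/kg or PO at 20 mg/kg, n=2 per route. Blood taken with heparinized pipettes at 0.5, 2, 4 and 7 h and spun at 15,000 rpm for 10 min. Plasma stored at −80 °C, then measured by LC-MS/MS.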

[7] = test system: MIA PaCa-2; assay: Induction of ferroptosis in human MIA PaCa-2 cells assessed as increase in lipid peroxidation measured after 24 hrs by C11-BODIPY dye based fluorescence assay; assay type: functional, cell-based
In short: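 MIA PaCa-2 cells were treated for the set time, then given 10 μM C11-BODIPY for 30 min at 37 °C and washed. Fluorescence was read at 581/591 nm (reduced dye) and 488/510 nm (oxidized dye). The intensity ratio was compared by unpaired t-test.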

[8] = test system: MIA PaCa-2; assay: Down regulation of PNPT1 gene expression in human MIA PaCa-2 cells at 3 times IC50 measured after 4 hrs by Trizol reagent based Bru labelling based gene sequence analysis; assay type: functional, cell-based
In short: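 Bru-seq: 2 × 10⁶ cells were seeded in duplicate and treated at 3 × IC50 for 4 h. Bromouridine (2 mM final) was added for the last 30 min at 37 °C. Total RNA was extracted in TRIzol. BrU-labelled RNA was captured with anti-BrdU magnetic beads, made into cDNA libraries and deep-sequenced.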

[9] = Drug metabolism in mouse plasma assessed as 5,8-dimethoxy-N-[4-(4-methylpiperazin-1-yl)phenyl]quinazolin-6-amine formation at 500 uM measured after 0.5 hrs by LC-MS/MS analysis; assay type: ADME, cell-free
In short: (§3)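 Compound (500 μM DMSO stock, 1 μL per 500 μL) was incubated in pooled mouse plasma. Samples were taken at 0.5 h and metabolites identified by LC-MS/MS.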

[10] = test system: MIA PaCa-2; assay: Inhibition of colony formation in human MIA PaCa-2 cells at 0.4 to 0.8 uM measured after 7 to 9 days in presence of autophagy inhibitor chloroquine by crystal violet staining based assay; assay type: functional, cell-based; conditions: dose microM 0.4-0.8, time day 7-9
In short: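 Cells seeded overnight in 96-well plates at 300 cells/well (MIA PaCa-2) or 600 cells/well (BxPC-3), in RPMI 1640 with 10% FBS. Inhibitor added 1 h before compound, then continuous exposure for 7–9 days until control wells were 80–90% confluent. Stained with 0.05% crystal violet for 30 min, imaged after overnight drying and quantified.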

[11] = Plasma concentration in CD-1 mouse at 20 mg/kg, po measured after 7 hrs by LC-MS/MS analysis; assay type: ADME, organism-based; in short: as §2
[12] = Drug metabolism in mouse plasma assessed as 6-[4-[(3S,5R)-3,5-dihydroxy-4-methyl-piperazin-1-yl]anilino]quinazoline-5,8-dione formation at 500 uM measured after 0.5 hrs by LC-MS/MS analysis; assay type: ADME, cell-free; in short: as §3
[13] = test system: MIA PaCa-2; assay: Down regulation of PNPT1 expression in human MIA PaCa-2 cells at 3 times IC50 measured after 4 hrs in presence of NAC by proteomics analysis; assay type: functional, cell-based
[14] = Half life in mouse plasma at 500 uM by LC-MS/MS analysis; assay type: ADME, cell-free; conditions: 500 µM
In short: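 Compound (500 μM DMSO stock) was added at 1 μL per 500 μL pooled plasma. Samples were taken at 0, 0.17, 0.5, 1, 2 and 4 h and centrifuged at 3500 g for 10 min. Supernatant was run by LC-MS/MS. t1/2 came from the slope of ln(compound/internal standard peak area) against time.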

[15] = test system: MIA PaCa-2; assay: Induction of reactive oxygen species in human MIA PaCa-2 cells assessed as reduction in GSH to GSSG ratio at 1.5 to 6 uM measured after 2 to 4 hrs by GSH/GSSG-glo assay; assay type: functional, cell-based; conditions: dose microM 1.5-6, time hrs 2-4
In short: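 GSH/GSSG-Glo luminescent assay: 15,000–20,000 MIA PaCa-2 cells per well, attached overnight, treated 2 h and 4 h. Cells were lysed with total or oxidized glutathione reagent, then luciferin generation (30 min, room temperature) and detection reagents added. Luminescence was read after 15 min. Ratio was computed from net RLU as (total − GSSG)/(GSSG/2).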

[16] = test system: MIA PaCa-2; assay: Down regulation of LRPPRC expression in human MIA PaCa-2 cells at 1.2 uM measured after 24 hrs by proteomics analysis; assay type: functional, cell-based
In short: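 MIA PaCa-2 cells were treated with 1.2 μM compound or DMSO for 24 h and lysed in RIPA buffer. 75 μg protein per sample was run in duplicate by TMT10plex-labelled proteomics. Abundance ratio was taken as treatment over control. Changes of at least 1.5-fold at FDR < 0.05 were scored.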

[17] = test system: PANC-1; assay: Cytotoxicity against human PANC-1 cells measured after 72 hrs by MTT assay; assay type: functional, cell-based; conditions: PANC-1, 72 h
In short: (§4)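 Cells were kept in RPMI 1640 with 10% FBS at 37 °C, 5% CO₂, under 35 passages. Cells were seeded, attached overnight and treated with compound or DMSO for 72 h. MTT was added at 0.3 mg/mL for 3 h, then dissolved in DMSO and read as absorbance at 570 nm. IC50 was fitted from the curve. Values are mean ± sd of three independent experiments.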

[18] = target: Signal transducer and activator of transcription 3 (Homo sapiens) (UniProt P40763); assay: Inhibition of STAT3 phosphorylation in human MIA PaCa-2 cells at 1 to 1.5 uM measured after 4 hrs by Western blot analysis; assay type: cell-based; conditions: dose microM 1-1.5, time 4.0 hrs; in short: as §1
Chain of Signal transducer and activator of transcription 3 (Homo sapiens) (P40763 whole entry): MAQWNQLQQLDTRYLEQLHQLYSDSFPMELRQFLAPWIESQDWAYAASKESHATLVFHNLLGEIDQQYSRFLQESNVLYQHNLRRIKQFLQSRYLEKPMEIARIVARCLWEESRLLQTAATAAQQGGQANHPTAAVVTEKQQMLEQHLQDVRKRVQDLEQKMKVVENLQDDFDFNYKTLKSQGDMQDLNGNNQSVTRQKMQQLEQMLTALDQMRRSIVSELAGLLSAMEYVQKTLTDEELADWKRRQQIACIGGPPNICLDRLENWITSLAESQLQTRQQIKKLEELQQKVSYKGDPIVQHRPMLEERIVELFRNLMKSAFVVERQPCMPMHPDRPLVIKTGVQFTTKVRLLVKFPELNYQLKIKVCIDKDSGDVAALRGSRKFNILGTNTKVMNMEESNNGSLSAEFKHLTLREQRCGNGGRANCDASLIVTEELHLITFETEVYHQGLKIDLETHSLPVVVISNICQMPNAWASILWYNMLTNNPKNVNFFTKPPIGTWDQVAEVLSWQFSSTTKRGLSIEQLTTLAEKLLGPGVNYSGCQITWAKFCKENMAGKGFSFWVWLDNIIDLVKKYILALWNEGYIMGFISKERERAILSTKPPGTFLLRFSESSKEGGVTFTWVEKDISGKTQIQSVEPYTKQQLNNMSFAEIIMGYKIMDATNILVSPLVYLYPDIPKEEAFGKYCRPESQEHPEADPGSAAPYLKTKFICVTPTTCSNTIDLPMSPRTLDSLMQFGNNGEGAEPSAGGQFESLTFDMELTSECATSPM

[19] = test system: MIA PaCa-2; assay: Cytotoxicity against human MIA PaCa-2 cells measured after 72 hrs by MTT assay; assay type: functional, cell-based; conditions: MIA PaCa-2, 72 h; in short: as §4

SMILES: CN1CCN(c2ccc(NC3=CC(=O)c4ncncc4C3=O)cc2)CC1
- half-life at 10 µM [1]: > 60 min
- Activity [2]: Active
- Activity [3]: Active
- Activity [4]: inactive
- Activity [5]: inactive
- concentration at 7 h [6]: 4.5 ng/mL
- Activity [7]: Dose-dependent effect
- Activity [8]: Active
- Drug metabolism [9]: Metabolite_Detected
- inhibition [10]: Active
- concentration at 7 h [11]: 23.3 ng/mL
- Drug metabolism [12]: Metabolite_Detected
- Activity [13]: Active
- t1/2 [14]: 6 min
- Activity [15]: Active
- Activity [16]: Active
- IC50 [17]: 340 nM
- inhibition [18]: Active
- IC50 [19]: 640 nM
